Assay [1] concerns HCT-116. As to the kind of experiment: Induction of apoptosis in human HCT116 cells assessed as early apoptotic cells level incubated for 48 hrs by Annexin V-FITC/PI staining based cytometry (reference value: 1.1%). The class given is functional.
For assay [2], the system named is HCT-116. As to the kind of experiment: Induction of apoptosis in p53-/- human HCT116 cells assessed as necrotic cells level at 4 uM incubated for 48 hrs by Annexin V-FITC/PI staining based cytometry (reference value: 0.8%). The class given is functional. Summed up: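 HCT116 p53-/- cells (Vogelstein line) in McCoy's 5A with 10% FBS, 37 °C, 5% CO2. Seeded at 5×10^5 in 6-well plates, treated with vehicle or 4 μM at 80% confluence. After treatment, trypsinised, washed twice in ice-cold PBS pH 7.4, and stained in binding buffer with Annexin V-FITC and PI for 15 min at room temperature in the dark. Read by flow cytometry.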

Assay [3] deals with HCT-116. As to the kind of experiment: Induction of apoptosis in human HCT116 cells assessed as necrotic cells level pre-incubated with 20 uM pan-caspase inhibitor Z-VAD-FMK for 5 hrs followed by compound addition and further incubated for 48 hrs by Annexin V-FITC/PI staining based cytometry (reference value: 0.2%). The class given is functional. Set-up: scale not given: the % may be the effect or the level left.

The subject of assay [4] is HCT-116. The experiment in a line: […] of ROS generation in human HCT116 cells pre-treated with 7.5 mM GSH for […] followed by 8 uM compound addition and further incubated for 24 hrs by H2DCFDA dye based flow cytometry. In kind it is functional, cell-based. Summed up:
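HCT116 cells pre-treated 5 h with H2O, 7.5 mM L-NAC or 7.5 mM GSH, then exposed to compound for 24 h. Cells collected, washed twice in PBS, and resuspended in serum-free McCoy's 5A with 10 nM H2DCFDA for 20 min at 37 °C in the dark. After two PBS washes, relative ROS measured by flow cytometry.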

The test system of assay [5] is HCT-116. The experiment in a line: Induction of apoptosis in human HCT116 cells assessed as G1 phase cells level at 4 uM incubated for 24 hrs by […]PI staining based cytometry (reference value: 65.2%). In kind it is functional. Summed up:
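Cells were treated for 24 h, then fixed in 75% ethanol at -20 °C overnight. RNA was digested with 0.2 mg/mL RNase A for 30 min at 37 °C. Cells were stained with 50 µg/mL PI for 30 min in the dark, and DNA content was read by flow cytometry.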

Assay [6] has as its system PC-3. As to the kind of experiment: Cytotoxicity against human PC3 cells assessed as reduction in cell viability incubated for 24 hrs by MTT assay. In kind it is functional, cell-based. The conditions noted are these: PC-3, 24 h. The procedure, abridged:
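Cells were kept in McCoy's 5A with 10% fetal bovine serum, streptomycin and 100 units·mL⁻¹ penicillin at 37 °C under 5% CO₂/95% air. Viability was read by MTT optical density. IC50 is the concentration that lowers optical density by 50% relative to untreated cells. Values are means with SD of at least three independent determinations.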
A general note: Tetrazolium dyes change colour on reduction, which living cells bring about.

In assay [7] the test system is HCT-116. The experiment in a line: Induction of apoptosis in Bax-/- human HCT116 cells assessed as necrotic cells level at 4 uM incubated for 48 hrs by Annexin V-FITC/PI staining based cytometry (reference value: 0.3%). In kind it is functional. Summed up: (§1)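 Cells were plated at 5×10^5 per well and treated once 80% confluent. After trypsinisation and two washes in ice-cold PBS (pH 7.4), cells were stained with Annexin V-FITC and PI for 15 min at room temperature in the dark. Analysis was by flow cytometry. The legend gives vehicle or 4 µM for the p53-/- and Bax-/- lines.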

Assay [8] relates to HCT-116. The experiment in a line: Induction of apoptosis in human HCT116 cells assessed as increase in cleaved PARP level at 4 uM incubated for 24 hrs by Western blot method. The class given is functional, cell-based. The procedure, abridged:
(§2)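 Lysates were made in SDS buffer (2% SDS, 50 mM Tris-HCl pH 6.8) and quantified by BCA. Equal protein was run on 10% SDS-PAGE and transferred to PVDF. Membranes were blocked in 5% milk, probed overnight at 4 °C for cleaved PARP (1:1000) with GAPDH (1:5000), and detected with HRP secondary antibody and ECL.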
Background: In western blotting, separated proteins are transferred to a membrane and probed.

Assay [9] deals with HCT-116. As to the kind of experiment: Induction of apoptosis in Bax-/- human HCT116 cells assessed as increase in cleaved PARP level pre-incubated with 20 uM pan-caspase inhibitor Z-VAD-FMK for 5 hrs followed by compound addition and further incubated for 48 hrs by Western blot method. The class given is functional, cell-based. Summed up: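 Cells were pretreated for 5 h with DMSO or 20 µM Z-VAD-FMK before compound exposure. Lysates were made in SDS buffer and quantified by BCA. Proteins were run on 10% SDS-PAGE, transferred to PVDF, and probed with cleaved PARP (1:1000) and GAPDH (1:5000) loading control, with ECL detection.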

For assay [10], the system named is HCT-116. As to the kind of experiment: Induction of apoptosis in human HCT116 cells assessed as increase in cleaved PARP level at 2 uM incubated for 24 hrs by Western blot method. The class given is functional, cell-based. The procedure, abridged: as §2
Assay [11] concerns HCT-116. As to the kind of experiment: Induction of apoptosis in human HCT116 cells assessed as late apoptotic cells level pre-incubated with 20 uM pan-caspase inhibitor Z-VAD-FMK for 5 hrs followed by compound addition and further incubated for 48 hrs by Annexin V-FITC/PI staining based cytometry (reference value: 0.0%). In kind it is functional. Set-up: scale not given: the % may be the effect or the level left.

The test system of assay [12] is HCT-116. The experiment in a line: Induction of apoptosis in Bax-/- human HCT116 cells assessed as viable cells level at 4 uM incubated for 48 hrs by Annexin V-FITC/PI staining based cytometry (reference value: 95.2%). The class given is functional. Summed up:
as §1

Assay [13] has as its system HCT-116. As to the kind of experiment: Cytotoxicity against human HCT116 cells assessed as reduction in cell viability incubated for 24 hrs by CCK8 assay. In kind it is functional, cell-based. Summed up: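 Cells were seeded at 3×10^4 per well, grown 24 h, then exposed to increasing concentrations for 24 h. CCK-8 reagent was added for 1 h at 37 °C and absorbance was read at 450 nm. Cells were kept in McCoy's 5A with 10% FBS, and n=3.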

Assay [14] deals with HCT-116. The experiment in a line: Inhibition of colony formation of human HCT116 cells incubated for 24 hrs and measured after 10 days post dose in fresh medium by crystal violet staining based photography. In kind it is functional, cell-based. The procedure, abridged: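 Cells (HCT116, RKO, HCT116 p53-/-, HCT116 Bax-/-) seeded at 300 per well in 12-well plates for 48 h, then treated 24 h. Drug medium replaced with fresh medium; about 10 days later colonies stained 15 min with crystal violet, photographed and counted. Run in triplicate.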

In assay [15] the test system is HCT-116. The experiment in a line: Inhibition of colony formation of human HCT116 cells pre-treated with 7.5 mM GSH for 2 hrs followed by 16 to 32 uM compound addition and further incubated for 24 hrs and measured after 10 days post dose in fresh medium by crystal violet staining based photography. The class given is functional, cell-based. The procedure, abridged: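 HCT116 seeded at about 300 per well in 12-well plates and grown 2 h. Pre-treated 2 h with H2O, 7.5 mM L-NAC or GSH, then exposed to compound for 24 h. Colonies grown 10 days in fresh medium, stained with crystal violet and counted. Triplicate wells.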

Assay [16] has as its system HCT-116. The experiment in a line: Induction of apoptosis in Bax-/- human HCT116 cells assessed as necrotic cells level pre-incubated with 20 uM pan-caspase inhibitor Z-VAD-FMK for 5 hrs followed by compound addition and further incubated for 48 hrs by Annexin V-FITC/PI staining based cytometry (reference value: 0.2%). The class given is functional. Set-up: scale not given: the % may be the effect or the level left.

In assay [17] the test system is HCT-116. The experiment in a line: Induction of apoptosis in human HCT116 cells assessed as necrotic cells level at 4 uM incubated for 24 hrs by Annexin V-FITC/PI staining based cytometry (reference value: 1.6%). The class given is functional.
The test system of assay [18] is HCT-116. The experiment in a line: Induction of apoptosis in human HCT116 cells assessed as increase in cleaved PARP level incubated for 48 hrs by Western blot method. The class given is functional, cell-based. Summed up:
as §2

As usually defined, the IC50 is the midpoint of a concentration-inhibition curve.

The source made the active and inactive calls. The calls are words filed in the database; no cut-off is given here.

`CCN(CC)CCCNC(=O)c1cn(CCCc2ccccc2)c2cc(Cl)ccc2c1=O.Cl`: the Activity in [1] is 29.4%; in [2] it was 1.8%; in assay [3], 3.5%; in assay [5], 42.4%; in [7], 2.1%; in [11] it was 2%. In addition, the Activity in assay [12] was found to be 71.5%; in assay [16], 1.2%; in assay [17] it was 4.3%. For the same compound, the inhibition result in [4] and in [15] was “inactive” in each case. The half-maximal inhibitory concentration (IC50) in assay [6] was 6.41 µM; in assay [13] (HCT-116, 24 h), 5.79 µM. The outcome in [8], in assay [10] and in assay [18] was Active. Also, the result in [9] was inactive. Also, the “growth inhibition (GI)” value in assay [13] was “Dose-dependent effect”. The inhibition result in assay [14] is “Dose-dependent effect”.

(Values after ChEMBL document CHEMBL4190353, “Synthesis, structure-activity relationships and preliminary mechanism of action of novel water-soluble 4-quinolone-3-carboxamides as antiproliferative agents” (Eur J Med Chem, 2017).)
